{"source": "ChEMBL document CHEMBL1122288", "about": "“Relationship between metabolism and radioprotective activity of 2-phenylthiazolidine and its m-bromo derivative” (J Med Chem, 1983)", "key": {"Mus musculus [1]": {"species": "Mus musculus", "test": "Lethal dose in mice", "assay_type": "functional"}, "Mus musculus [2]": {"tested_on": "Mus musculus", "test": "Percent survival at 1 hr time interval between administration (500 mg/kg, ip) and irradiation* in mice", "assay_type": "functional"}, "Mus musculus [3]": {"tested_on": "Mus musculus", "test": "Percent survival at 6 hr time interval between administration (500 mg/kg, ip) and irradiation* in mice", "assay_type": "functional"}, "Mus musculus [4]": {"tested_on": "Mus musculus", "test": "Percent survival at 15 min time interval between administration (500mg/kg, ip) and irradiation* in mice", "assay_type": "functional"}, "Mus musculus [5]": {"tested_on": "Mus musculus", "test": "Percent survival at 2 hr time interval between administration (500 mg/kg, ip) and irradiation* in mice", "assay_type": "functional"}, "Mus musculus [6]": {"tested_on": "Mus musculus", "test": "fecal levels excreted after administration of 2-(3-bromophenyl)thiazolidine(500 mg/kg) to mice measured at 0-30h", "assay_type": "ADME, organism-based", "details": "in vivo", "method_in_brief": "(§1)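 Radiolabelled compound ([³⁵S] or [α-¹⁴C]) given intraperitoneally in Miglyol 812 to mice, which were then housed in separate metabolic cages and fed normally. Faeces were collected over 0-30 h, pounded and counted by liquid scintillation. Values are percent of injected dose, given as mean ± standard error. Each line has its own number of experiments.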"}, "Mus musculus [7]": {"tested_on": "Mus musculus", "test": "fecal levels excreted after administration of 2-phenylthiazolidine (500 mg/kg) to mice measured at 0-30h", "assay_type": "ADME, organism-based", "details": "in vivo", "method_in_brief": "as §1"}, "Mus musculus [8]": {"tested_on": "Mus musculus", "test": "fecal levels excreted after administration of benzaldehyde (250 mg/kg) to mice measured at 0-30h", "assay_type": "ADME, organism-based", "details": "in vivo", "method_in_brief": "(§2)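 [α-14C]Benzaldehyde was given at 250 mg/kg intraperitoneally in Miglyol 812. Mice were kept in separate metabolic cages and fed normally. Urine was collected at 6, 24 and 30 h, and feces were pounded. Radioactivity was measured by liquid scintillation counting and expressed as percent of injected dose excreted, given as mean ± standard error of 4 experiments.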"}, "Mus musculus [9]": {"tested_on": "Mus musculus", "test": "urine levels excreted after administration of benzaldehyde (250 mg/kg) to mice measured at 0-6 hr", "assay_type": "ADME, organism-based", "details": "in vivo", "method_in_brief": "as §2"}, "[10]": {"test": "urine levels excreted after administration of benzaldehyde (250 mg/kg) to mice measured at 24-30 hr", "assay_type": "ADME, organism-based", "details": "mouse, read-out: Excretion", "method_in_brief": "as §2"}, "[11]": {"test": "urine levels excreted after administration of benzaldehyde (250 mg/kg) to mice measured at 0-24 hr", "assay_type": "ADME, organism-based", "details": "mouse, read-out: Excretion", "method_in_brief": "as §2"}, "[12]": {"test": "urine levels excreted after administration of cysteamine (175 mg/kg) to mice measured at 24-30 hr", "assay_type": "ADME, organism-based", "details": "mouse, read-out: Excretion", "method_in_brief": "(§3)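 [³⁵S]cysteamine 175 mg/kg given intraperitoneally in Miglyol 812 to mice, which were then housed in separate metabolic cages and fed normally. Urine was sampled at 6, 24 and 30 h and counted by liquid scintillation. Values are percent of injected dose excreted, as mean ± standard error of 4-5 experiments. The Mann-Whitney-Wilcoxon test was used for significance.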"}, "Mus musculus [13]": {"tested_on": "Mus musculus", "test": "urine levels excreted after administration of cysteamine (175 mg/kg) to mice measured at 0-24 hr", "assay_type": "ADME, organism-based", "details": "in vivo", "method_in_brief": "as §3"}, "Mus musculus [14]": {"tested_on": "Mus musculus", "test": "Percent survival at 1 hr time interval between administration (225mg/kg, ip) and irradiation* in mice", "assay_type": "functional"}, "Mus musculus [15]": {"tested_on": "Mus musculus", "test": "faecal levels excreted after administration of cysteamine (175 mg/kg) to mice measured at 0-30h", "assay_type": "ADME, organism-based", "details": "in vivo", "method_in_brief": "as §1"}, "Mus musculus [16]": {"tested_on": "Mus musculus", "test": "Percent survival at 15 min time interval between administration (225 mg/kg, ip) and irradiation* in mice", "assay_type": "functional"}, "Mus musculus [17]": {"tested_on": "Mus musculus", "test": "urine levels excreted after administration of cysteamine (175 mg/kg) to mice measured at 0-6 hr", "assay_type": "ADME, organism-based", "details": "in vivo", "method_in_brief": "as §3"}, "Mus musculus [18]": {"tested_on": "Mus musculus", "test": "Percent survival at 2 hr time interval between administration (225 mg/kg, ip) and irradiation* in mice", "assay_type": "functional"}}}
{"smiles": "c1ccc(C2NCCS2)cc1", "note": "(stereo not drawn)", "values": [{"measurement": "LD50", "setting": "Mus musculus [1]", "value": 1000, "unit": "mg/kg"}, {"measurement": "Survival", "setting": "Mus musculus [2]", "value": 100, "unit": "%"}, {"measurement": "Survival", "setting": "Mus musculus [3]", "value": 85, "unit": "%"}, {"measurement": "Survival", "setting": "Mus musculus [4]", "value": 100, "unit": "%"}, {"measurement": "Survival", "setting": "Mus musculus [5]", "value": 100, "unit": "%"}]}
{"smiles": "Brc1cccc(C2NCCS2)c1", "note": "(stereo not drawn)", "values": [{"measurement": "LD50", "setting": "Mus musculus [1]", "value": 1000, "unit": "mg/kg"}, {"measurement": "Survival", "setting": "Mus musculus [2]", "value": 100, "unit": "%"}, {"measurement": "Excretion", "setting": "Mus musculus [6]", "value": 0.43, "unit": "%"}, {"measurement": "Survival", "setting": "Mus musculus [4]", "value": 20, "unit": "%"}]}
{"smiles": "c1ccc(C2NCC[35S]2)cc1", "note": "(stereo in doubt; 1a)", "values": [{"measurement": "Excretion", "setting": "Mus musculus [7]", "value": 0.42, "unit": "%"}]}
{"smiles": "c1ccc(C2NCC[35S]2)cc1", "note": "(stereo in doubt; 1b)", "values": [{"measurement": "Excretion", "setting": "Mus musculus [7]", "value": 0.6, "unit": "%"}]}
{"smiles": "O=Cc1ccccc1", "note": "[BENZALDEHYDE]", "values": [{"measurement": "Excretion", "setting": "Mus musculus [8]", "value": 0.43, "unit": "%"}, {"measurement": "Excretion", "setting": "Mus musculus [9]", "value": 52.6, "unit": "%"}, {"measurement": "dose excreted", "setting": "[10]", "value": 5, "unit": "%"}, {"measurement": "dose excreted", "setting": "[11]", "value": 84.2, "unit": "%"}]}
{"smiles": "NCCS", "note": "[CYSTEAMINE]", "values": [{"measurement": "LD50", "setting": "Mus musculus [1]", "value": 450, "unit": "mg/kg"}, {"measurement": "dose excreted", "setting": "[12]", "value": 4.1, "unit": "%"}, {"measurement": "Excretion", "setting": "Mus musculus [13]", "value": 55.7, "unit": "%"}, {"measurement": "Survival", "setting": "Mus musculus [14]", "value": 80, "unit": "%"}, {"measurement": "Excretion", "setting": "Mus musculus [15]", "value": 0.92, "unit": "%"}, {"measurement": "Survival", "setting": "Mus musculus [16]", "value": 95, "unit": "%"}, {"measurement": "Excretion", "setting": "Mus musculus [17]", "value": 42.6, "unit": "%"}, {"measurement": "Survival", "setting": "Mus musculus [18]", "value": 45, "unit": "%"}]}
